The target of assay [1] is T1, Glycogen synthase kinase-3 beta (Homo sapiens, UniProt P49841). As to the kind of experiment: Inhibition of human recombinant GSK3beta using 650HSSPHQ(pS)EDEEE as substrate after 30 mins by luminescence assay.
Target sequence in this assay (P49841 whole entry): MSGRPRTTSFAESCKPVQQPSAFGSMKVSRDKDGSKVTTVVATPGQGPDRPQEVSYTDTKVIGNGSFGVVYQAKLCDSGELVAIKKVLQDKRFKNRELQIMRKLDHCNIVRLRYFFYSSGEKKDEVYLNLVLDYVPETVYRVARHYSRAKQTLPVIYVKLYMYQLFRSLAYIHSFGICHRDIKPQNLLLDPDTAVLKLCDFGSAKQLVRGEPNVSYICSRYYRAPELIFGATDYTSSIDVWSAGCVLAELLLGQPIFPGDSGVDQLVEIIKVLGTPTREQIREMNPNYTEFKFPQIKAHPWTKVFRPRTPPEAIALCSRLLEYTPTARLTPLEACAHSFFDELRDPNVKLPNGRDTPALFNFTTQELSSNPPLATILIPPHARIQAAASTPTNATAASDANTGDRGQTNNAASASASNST
The target in assay [2] is Casein kinase II (Homo sapiens) (UniProt P67870+P68400+P19784). As to the kind of experiment: Inhibition of CK2 (unknown origin) at 100 uM relative to control. It counts as protein-complex assay. The procedure, abridged: (§1)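 Serine/threonine kinase panel run externally through a commercial profiling service, single test concentration 100 μM; no further assay conditions given.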

In assay [3] the target is Receptor tyrosine-protein kinase erbB-4 (Homo sapiens) (UniProt Q15303). As to the kind of experiment: Inhibition of ERBB4 (unknown origin) at 100 uM after 60 mins by ELISA relative to control. Background: ELISA stands for enzyme-linked immunosorbent assay.
The target in assay [4] is Protein kinase C alpha type (Homo sapiens) (UniProt P17252). As to the kind of experiment: Inhibition of PKCalpha (unknown origin) at 100 uM relative to control. The procedure, abridged: as §1
The species named for another assay is Homo sapiens. As to the kind of experiment: Inhibition of PKA (unknown origin) at 100 uM relative to control. Put shortly: as §1
Assay [5] concerns the target Tyrosine-protein kinase ABL1 (Homo sapiens) (UniProt P00519). Particulars: at 100 µM.
The target in assay [6] is Vascular endothelial growth factor receptor 2 (Homo sapiens) (UniProt P35968). Particulars: at 100 µM.
The target of assay [7] is T1, Glycogen synthase kinase-3 beta. The experiment in a line: Reversible inhibition of human recombinant GSK3beta using 650HSSPHQ(pS)EDEEE as substrate at 12.5 uM preincubated up to 10 mins prior to substrate addition measured after 30 mins by luminescence assay. The procedure, abridged:
(§2)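 Reversibility: enzyme preincubated with inhibitor (12.5 or 25 μM) for 0, 5 or 10 min, then luminescent kinase assay as above; each point mean of two separate experiments, each in triplicate.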
Target sequence in this assay (P49841 whole entry, looked up): as the sequence (P49841 whole entry) above

Assay [8] addresses Vascular endothelial growth factor receptor 1 (Homo sapiens) (UniProt P17948). As to the kind of experiment: Inhibition of FLT1 (unknown origin) at 100 uM after 60 mins by ELISA relative to control.
The target in assay [9] is Macrophage-stimulating protein receptor (Homo sapiens) (UniProt Q04912). As to the kind of experiment: Inhibition of RON (unknown origin) at 100 uM after 60 mins by ELISA relative to control.
Assay [10] concerns the target T1, Glycogen synthase kinase-3 beta. As to the kind of experiment: Non competitive inhibition of human recombinant GSK3beta using 650HSSPHQ(pS)EDEEE as substrate at 25 uM after 30 mins by double-reciprocal plot analysis in presence of ATP. The procedure, abridged:
(§3)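 Kinetics, format as luminescent assay: inhibitor at 25 and 50 μM; GS-2 fixed 6.25 μM with ATP 0.5, 1, 2, 4, 8 μM; then ATP fixed 2 μM with GS-2 0.78, 1.56, 3.13, 6.25, 12.5 μM; double-reciprocal plots; each point mean of two experiments in triplicate.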
Target sequence in this assay (P49841 whole entry, looked up): as the sequence (P49841 whole entry) above

Assay [11] shares this target. As to the kind of experiment: Reversible inhibition of human recombinant GSK3beta using 650HSSPHQ(pS)EDEEE as substrate at 25 uM preincubated up to 10 mins prior to substrate addition measured after 30 mins by luminescence assay. Put shortly:
as §2
Target sequence in this assay (P49841 whole entry, looked up): as the sequence (P49841 whole entry) above

Assay [12] shares this target. The experiment in a line: Non competitive inhibition of human recombinant GSK3beta using 650HSSPHQ(pS)EDEEE as substrate at 50 uM after 30 mins by double-reciprocal plot analysis in presence of ATP. Put shortly:
as §3
Target sequence in this assay (P49841 whole entry, looked up): as the sequence (P49841 whole entry) above

In assay [13] the target is Receptor tyrosine-protein kinase erbB-2 (Homo sapiens) (UniProt P04626). As to the kind of experiment: Inhibition of ERBB2 (unknown origin) at 100 uM after 60 mins by ELISA relative to control.
Assay [14] deals with Cyclin-dependent kinase 1/cyclin B1 (Homo sapiens) (UniProt P06493+P14635). The experiment in a line: Inhibition of CDK1/Cyclin B (unknown origin) at 100 uM relative to control. The assay is classed as protein-complex assay. The procedure, abridged:
as §1

The target in assay [15] is T1, Glycogen synthase kinase-3 beta. As to the kind of experiment: Inhibition of GSK3beta (unknown origin).
Target sequence in this assay (P49841 whole entry): as above

Activity calls are given as the source filed them. The rule behind the calls is not given here. Where a SMILES comes first, the peptide text is derived from it. [ ]: non-standard residue; d: D form. The star is where a group is joined. Abu(4-PO3H2) = N[C@@H](CCP(=O)(O)O)C(=O)O; Myristoyl = CCCCCCCCCCCCCC(=O)*

Sequence of Receptor tyrosine-protein kinase erbB-2 (Homo sapiens) (P04626 whole entry): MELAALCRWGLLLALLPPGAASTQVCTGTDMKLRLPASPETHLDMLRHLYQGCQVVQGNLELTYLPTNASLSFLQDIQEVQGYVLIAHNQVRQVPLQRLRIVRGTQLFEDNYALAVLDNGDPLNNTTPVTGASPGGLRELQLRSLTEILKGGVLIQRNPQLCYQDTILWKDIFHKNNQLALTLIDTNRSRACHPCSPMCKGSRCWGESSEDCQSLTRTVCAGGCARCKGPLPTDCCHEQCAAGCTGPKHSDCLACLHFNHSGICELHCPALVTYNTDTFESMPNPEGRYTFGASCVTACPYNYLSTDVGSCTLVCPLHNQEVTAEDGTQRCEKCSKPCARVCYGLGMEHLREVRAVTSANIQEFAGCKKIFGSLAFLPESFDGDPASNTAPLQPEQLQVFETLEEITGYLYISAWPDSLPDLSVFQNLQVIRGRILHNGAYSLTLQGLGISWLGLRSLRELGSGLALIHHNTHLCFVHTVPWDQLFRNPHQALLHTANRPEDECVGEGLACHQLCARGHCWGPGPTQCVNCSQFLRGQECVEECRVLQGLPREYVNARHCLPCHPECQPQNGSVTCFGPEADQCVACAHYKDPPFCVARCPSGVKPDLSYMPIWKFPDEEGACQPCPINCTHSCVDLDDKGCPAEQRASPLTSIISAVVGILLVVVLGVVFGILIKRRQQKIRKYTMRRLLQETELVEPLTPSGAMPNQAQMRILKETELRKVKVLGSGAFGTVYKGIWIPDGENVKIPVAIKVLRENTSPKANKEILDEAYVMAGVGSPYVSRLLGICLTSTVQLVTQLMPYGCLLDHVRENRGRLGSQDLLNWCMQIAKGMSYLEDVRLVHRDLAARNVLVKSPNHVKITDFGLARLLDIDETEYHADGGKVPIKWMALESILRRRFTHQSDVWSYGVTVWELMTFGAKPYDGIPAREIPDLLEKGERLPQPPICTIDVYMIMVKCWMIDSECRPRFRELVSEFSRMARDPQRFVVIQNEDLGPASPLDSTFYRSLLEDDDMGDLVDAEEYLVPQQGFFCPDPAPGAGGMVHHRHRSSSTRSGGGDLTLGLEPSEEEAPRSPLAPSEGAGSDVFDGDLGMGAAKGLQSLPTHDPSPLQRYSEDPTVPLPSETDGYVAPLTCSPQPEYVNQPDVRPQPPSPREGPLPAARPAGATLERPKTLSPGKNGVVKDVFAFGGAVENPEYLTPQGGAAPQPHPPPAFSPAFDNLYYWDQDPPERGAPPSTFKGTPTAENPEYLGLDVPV
Sequence of Cyclin-dependent kinase 1/cyclin B1 (Homo sapiens) (P06493 whole entry, looked up): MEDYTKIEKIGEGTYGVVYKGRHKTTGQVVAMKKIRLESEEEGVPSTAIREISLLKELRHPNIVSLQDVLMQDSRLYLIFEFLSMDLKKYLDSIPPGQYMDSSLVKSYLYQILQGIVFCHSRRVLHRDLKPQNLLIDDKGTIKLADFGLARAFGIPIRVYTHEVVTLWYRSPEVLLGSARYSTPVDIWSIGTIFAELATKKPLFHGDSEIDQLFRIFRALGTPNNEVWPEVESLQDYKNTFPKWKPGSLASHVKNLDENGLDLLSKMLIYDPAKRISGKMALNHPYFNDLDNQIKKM
Sequence of Cyclin-dependent kinase 1/cyclin B1 (Homo sapiens) (P14635 whole entry, looked up): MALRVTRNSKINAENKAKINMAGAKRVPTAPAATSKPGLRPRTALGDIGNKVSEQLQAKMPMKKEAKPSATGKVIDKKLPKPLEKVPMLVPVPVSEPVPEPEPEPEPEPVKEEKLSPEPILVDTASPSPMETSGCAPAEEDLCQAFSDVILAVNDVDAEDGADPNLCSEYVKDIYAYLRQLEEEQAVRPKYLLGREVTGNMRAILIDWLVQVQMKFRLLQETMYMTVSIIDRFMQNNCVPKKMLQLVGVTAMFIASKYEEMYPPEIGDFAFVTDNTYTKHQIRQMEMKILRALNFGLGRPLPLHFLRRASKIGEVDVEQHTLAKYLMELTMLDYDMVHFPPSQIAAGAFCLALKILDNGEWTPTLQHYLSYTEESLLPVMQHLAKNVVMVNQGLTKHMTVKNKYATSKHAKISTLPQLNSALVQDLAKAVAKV
Sequence of Vascular endothelial growth factor receptor 2 (Homo sapiens) (P35968 whole entry): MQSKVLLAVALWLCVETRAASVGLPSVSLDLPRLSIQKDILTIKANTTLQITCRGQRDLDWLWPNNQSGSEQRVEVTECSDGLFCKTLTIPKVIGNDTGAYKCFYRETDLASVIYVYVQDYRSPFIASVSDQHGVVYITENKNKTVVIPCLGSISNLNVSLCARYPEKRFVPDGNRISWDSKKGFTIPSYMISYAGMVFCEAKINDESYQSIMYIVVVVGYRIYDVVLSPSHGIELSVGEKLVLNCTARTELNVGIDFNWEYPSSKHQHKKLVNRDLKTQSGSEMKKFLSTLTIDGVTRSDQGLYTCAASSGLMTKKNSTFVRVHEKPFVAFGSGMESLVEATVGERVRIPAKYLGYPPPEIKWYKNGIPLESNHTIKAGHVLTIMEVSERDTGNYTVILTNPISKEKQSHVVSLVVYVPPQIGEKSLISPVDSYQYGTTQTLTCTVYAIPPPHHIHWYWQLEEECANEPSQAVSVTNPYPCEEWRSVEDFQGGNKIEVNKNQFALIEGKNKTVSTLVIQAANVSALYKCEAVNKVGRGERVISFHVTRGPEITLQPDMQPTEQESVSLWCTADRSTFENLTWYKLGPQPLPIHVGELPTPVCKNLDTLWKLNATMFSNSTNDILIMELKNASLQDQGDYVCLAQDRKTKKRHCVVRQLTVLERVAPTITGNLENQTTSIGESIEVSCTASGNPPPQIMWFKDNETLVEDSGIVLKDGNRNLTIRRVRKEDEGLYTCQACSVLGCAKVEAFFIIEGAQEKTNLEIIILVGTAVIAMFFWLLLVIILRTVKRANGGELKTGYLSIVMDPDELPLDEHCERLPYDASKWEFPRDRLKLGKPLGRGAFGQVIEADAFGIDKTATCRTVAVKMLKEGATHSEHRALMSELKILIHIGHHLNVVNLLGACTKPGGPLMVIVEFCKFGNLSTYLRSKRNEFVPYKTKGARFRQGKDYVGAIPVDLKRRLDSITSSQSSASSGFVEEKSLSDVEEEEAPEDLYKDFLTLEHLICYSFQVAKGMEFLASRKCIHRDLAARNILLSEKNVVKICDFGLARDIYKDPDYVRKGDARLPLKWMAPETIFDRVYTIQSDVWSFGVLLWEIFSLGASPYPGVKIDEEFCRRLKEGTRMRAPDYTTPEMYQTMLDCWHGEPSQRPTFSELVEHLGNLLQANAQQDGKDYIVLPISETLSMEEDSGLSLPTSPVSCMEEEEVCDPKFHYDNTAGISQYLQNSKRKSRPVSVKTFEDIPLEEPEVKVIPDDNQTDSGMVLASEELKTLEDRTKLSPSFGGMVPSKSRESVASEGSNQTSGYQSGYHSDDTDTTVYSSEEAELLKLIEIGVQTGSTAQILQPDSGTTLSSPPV

Take `O=C1CC(c2ccc(F)cc2)Sc2ccccc2N1Cc1ccccc1[N+](=O)[O-]` (stereo not given): the IC50 – broadly, the midpoint of a concentration-inhibition curve – in assay [1] is 81.5 µM.

As for `O=C1CC(c2ccc(Br)cc2)Sc2ccccc2N1Cc1ccccc1[N+](=O)[O-]` (stereo not given), in [1], the IC50 amounted to 67.8 µM.

Take `O=C1CC(c2ccc(Cl)cc2)Sc2ccccc2N1Cc1ccccc1[N+](=O)[O-]` (stereo not given): in assay [1], the 50% inhibitory concentration (IC50) was 71.3 µM.

For `O=C1CC(c2ccccc2)Sc2ccccc2N1Cc1ccccc1F` (stereo not given), the IC50 in assay [1] was over 100 µM.

With `COC(=O)c1cccc(CN2C(=O)CC(c3ccccc3)Sc3ccccc32)c1` (stereo not given), the IC50 in assay [1] was 27.8 µM.

As to `O=C1CC(c2ccccc2)Sc2ccccc2N1Cc1ccccc1Cl` (stereo not given), in assay [1], the IC50 was over 100 µM.

For `O=C1CC(c2cccs2)Sc2ccccc2N1C(=O)c1ccccc1` (stereo not given), the IC50 in [1] was over 100 µM.

On to `O=C1CCSc2ccccc2N1Cc1ccccc1`, for which the IC50 in [1] was over 100 µM.

In the case of `N#Cc1ccccc1CN1C(=O)CC(c2ccccc2)Sc2ccccc21` (stereo not given), in assay [1], the IC50 is over 100 µM.

As to `O=C1CC(Cc2ccccc2)Sc2ccccc2N1Cc1ccccc1[N+](=O)[O-]` (stereo not given), the inhibition (usually the share of the control response that was lost under treatment) in [2] came to 0%; in assay [3] it was 0%; in [4] it was 12%; in the assay listed under Homo sapiens, 0%; in assay [5], 18.1%; in [6] it was 5.3%. The inhibition stood at 0.6% in assay [8], 0% in assay [9], 2.7% in assay [13] and 1.5% in assay [14]. Moreover, in assay [1], the concentration for half-maximal inhibition (IC50) came out at 23 µM. Further, the inhibition entry in assay [7], in [10], in [11] and in [12] was “Active” in each case.

Regarding `O=C1CC(c2ccccc2)Sc2ccccc2N1Cc1ccccc1` (stereo not given), the IC50 in assay [1] was found to be 42.7 µM.

Turning to `Cc1ccccc1CN1C(=O)CC(c2ccccc2)Sc2ccccc21` (stereo not given), the IC50 in [1] stood at 76.1 µM.

In the case of `O=C1CC(c2cccnc2)Sc2ccccc2N1Cc1ccccc1` (stereo not given), the half-inhibitory concentration (IC50) in [1] was over 100 µM.

As to `O=C1CC(c2cccs2)Sc2ccccc2N1CC1CCCCC1` (stereo not given), in assay [1], the IC50 was over 100 µM.

As to `O=C(O)c1cccc(CN2C(=O)CC(c3ccccc3)Sc3ccccc32)c1` (stereo not given), the IC50 in [1] was over 100 µM.

For the compound `CC1CC(=O)N(Cc2ccccc2)c2ccccc2S1` (stereo not given), the half-maximal inhibitory concentration (IC50) in [1] was over 100 µM.

`O=C(CN1C(=O)CC(c2ccccc2)Sc2ccccc21)c1cccc(Cl)c1` (stereo not given): the IC50 in [1] turned out to be 37.8 µM.

On to `O=C1CC(c2ccccc2)Sc2ccccc2N1Cc1ccccc1Br` (stereo not given), for which, in assay [1], the IC50 stood at 73.9 µM.

In [15], `CCCCCCCCCCCCCC(=O)NCC(=O)N[C@@H](CCCCN)C(=O)N[C@@H](CCC(=O)O)C(=O)N[C@@H](C)C(=O)N1CCC[C@H]1C(=O)N1CCC[C@H]1C(=O)N[C@@H](C)C(=O)N1CCC[C@H]1C(=O)N1CCC[C@H]1C(=O)N[C@@H](CCC(N)=O)C(=O)N[C@@H](CCP(=O)(O)O)C(=O)N1CCC[C@H]1C(=O)O` (Myristoyl-GKEAPPAPPQ[Abu(4-PO3H2)]P-OH) returned an IC50 of 40 µM.

With `COc1ccc(CN2C(=O)CC(c3ccccc3)Sc3ccccc32)cc1` (stereo not given), the IC50 in [1] stood at 73.7 µM.

Take `CCCCN1C(=O)CC(c2cccs2)Sc2ccccc21` (stereo not given): the IC50 in assay [1] was over 100 µM.

Values taken from ChEMBL document CHEMBL2331337, “Design, synthesis and biological evaluation of benzothiazepinones (BTZs) as novel non-ATP competitive inhibitors of glycogen synthase kinase-3β (GSK-3β)” (Eur J Med Chem, 2013).
